As usually defined, the inhibition is the change of the read-out against control, counted positive when it falls. For orientation: IC50 means the midpoint of a concentration-inhibition curve. Usually inhibition in vivo stands for the drop in the measured response relative to a control, in per cent.

Experimental findings from ChEMBL document CHEMBL1629530, “1,5-Benzoxazepines vs 1,5-benzodiazepines. one-pot microwave-assisted synthesis and evaluation for antioxidant activity and lipid peroxidation inhibition” (J Med Chem, 2010) are described below.

One series deals with Glycine max. Briefly: Inhibition of soybean lipoxygenase at 100 uM by UV absorbance based assay. In a few lines:
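Soybean LOX (1 × 10^-4 w/v in saline, diluted 1:9 with saline) incubated at room temperature with sodium linoleate and compound in DMSO (100 μM). Conversion to 13-hydroperoxylinoleic acid recorded at 234 nm against a standard inhibitor. At least triplicate.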

For series [1], the system named is Radical scavenging activity. Briefly: Antioxidant activity assessed as DPPH radical scavenging activity at 100 uM after 60 mins. It counts as functional. In a few lines: (§1)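 DPPH 0.05 mM in absolute ethanol mixed with an equal volume of compound in DMSO (final 50 and 100 μM). Shaken vigorously, then left to stand 20 or 60 min. At least triplicate; absorbance SD under 10% of mean.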

For series [2], the system named is Radical scavenging activity. Put plainly: Antioxidant activity assessed as DPPH radical scavenging activity at 100 uM after 20 mins. It counts as functional. In a few lines: as §1
Background: Loss of DPPH colour is used to gauge radical scavenging.

Series [3] in a line: Inhibition of AAPH-induced linoleic acid lipid peroxidation. It is filed as physicochemical. The method in brief: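 Linoleic acid sodium salt (10 μL of 16 mM) in 0.05 M phosphate buffer pH 7.4, prethermostated at 37 °C. Oxidation started under air at 37 °C with 50 μL of 40 mM AAPH, compounds in DMSO. Conjugated diene hydroperoxide formation followed as rising absorbance at 234 nm; result given as IC50. At least triplicate.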

Series [4] deals with Rattus norvegicus. Briefly: Antiinflammatory activity in Fisher 344 rat assessed as inhibition of carrageenan-induced paw edema at 0.01 mmol/kg, ip administered simultaneously with carrageenan. It counts as functional. To be noted: Fisher 344, ip. In a few lines: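 Edema induced by intradermal injection of 0.1 mL 2% carrageenin in water into right hind paw of Fisher 344 rats (150-200 g), both sexes, pregnant females excluded, fasted during experiment; 6-15 animals per group. Compound suspended in water with a few drops of Tween 80, given ip. Rats euthanized 3.5 h later. Injected minus uninjected paw weight compared with water-treated controls as % inhibition; mean of two experiments.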
In general terms: Carrageenan injected into the paw causes an acute inflammation.

Series [5] concerns Rattus norvegicus. Briefly: Toxicity in Fisher 344 rat carrageenan-induced inflammation model at 0.2 mmol/kg, ip administered simultaneously with carrageenan. It is filed as organism-based. To be noted: in vivo.
The subject of series [6] is Radical scavenging activity. Briefly: Antioxidant activity assessed as DPPH radical scavenging activity at 50 uM after 60 mins. It counts as functional. The method in brief: as §1
Series [7] has as its system Radical scavenging activity. Briefly: Antioxidant activity assessed as DPPH radical scavenging activity at 50 uM after 20 mins. It is filed as functional. In a few lines:
as §1

Active and inactive are the calls of the source. The calls are words filed in the database; no cut-off is given here.

In the series with Glycine max, `CC1(C)CC(c2ccccc2)=Nc2ccccc2N1` yielded an inhibition of 6%. The Activity in series [1] stood at 14%; in series [2], 15%. This compound returned an IC50 in series [3] of 45 µM.

On to `COc1ccc2c(c1)c(CC(=O)O)c(C)n2C(=O)c1ccc(Cl)cc1` [INDOMETHACIN], for which the inhibition in vivo at 10 µmol/kg with Rattus norvegicus [4] is 47%.

In turn, `COc1ccccc1C1=Nc2c(O)cccc2NC(C)(c2ccccc2OC)C1` (stereo not drawn) returned an inhibition in the series with Glycine max of 3%. The Activity in series [1] and in series [2] was 36% in each case. Also, half-maximal inhibition in series [3] (IC50) required 46 µM.

For `CC1(c2ccccc2)CC(c2ccccc2)=Nc2c(O)cccc2N1` (stereo not drawn), the inhibition in the series with Glycine max was found to be 28%. For the same compound, the Activity came out at 29% in series [1] and 30% in series [2]. The compound further yielded an IC50 in series [3] of 50 µM.

As to `CC1(c2ccc(Cl)cc2)CC(c2ccc(Cl)cc2)=Nc2c(O)cccc2N1` (stereo not drawn), the inhibition result in the series with Glycine max is “inactive”. In addition, the Activity in series [1] is 53%; in the series with Rattus norvegicus [5], “Non-toxic”; in series [2], 54%. Besides, the inhibition in vivo at 10 µmol/kg in the series on Rattus norvegicus [4] was 35%. Also, inhibition in series [3] was half-maximal at 2.5 µM (IC50).

As for `CC1=Nc2c(N)cccc2OC(C)(C)C1`, in the series with Glycine max, the inhibition stood at 98%. The Activity came to 88% in series [6], 86% in series [1], 87% in series [7] and 86% in series [2]. The compound further yielded a concentration for half-maximal inhibition (IC50) in series [3] of 70 µM.

Compound `COc1cccc(C2=Nc3c(O)cccc3NC(C)(c3cccc(OC)c3)C2)c1` (stereo not drawn) had an inhibition with Glycine max of 37%. The Activity in series [1] and in series [2] was 27% each time. Also, the IC50 in series [3] came to 60 µM.

Turning to `CC1(c2cccc([N+](=O)[O-])c2)CC(c2cccc([N+](=O)[O-])c2)=Nc2c(O)cccc2N1` (stereo not drawn), the inhibition result in the series on Glycine max was “inactive”. Moreover, the Activity in series [1] and in series [2] was 32% in each case. In series [3], this compound displayed an IC50 of 46 µM.

Turning to `CC(Cc1ccc(O)c(O)c1)C(C)Cc1ccc(O)c(O)c1` (stereo not drawn), in the series with Glycine max, the inhibition worked out at 84%. Besides, the Activity in series [1] came out at 96%; in series [2] it was 93%.

On to `CC1=Nc2c(O)cccc2NC(C)(C)C1`, for which the inhibition result in the series on Glycine max is “inactive”. The Activity in series [6] came out at 67%; in series [1], 65%; in series [7] it was 44%; in series [2], 66%. Also, the IC50 in series [3] amounted to 77 µM.

In turn, `Cc1ccc(NC(=O)Oc2cccc3c2N=C(c2ccccc2)CC(C)(c2ccccc2)N3)cc1` (stereo not drawn) yielded an inhibition with Glycine max of 3%. Besides, the Activity in series [1] came to 9%; in series [2] it was 10%. Moreover, the IC50 in series [3] came to 50 µM.

With `CC1(c2ccc(Cl)cc2)CC(c2ccc(Cl)cc2)=Nc2c(N)cccc2O1` (stereo not drawn), the inhibition entry in the series with Glycine max is “inactive”. Also, the Activity in series [6] worked out at 86%; in series [1], 86%; in series [7], 87%; in series [2], 86%. In series [3], this compound showed an IC50 of 47.5 µM.

As for `Cc1c(C)c2c(c(C)c1O)CCC(C)(C(=O)O)O2` (stereo not drawn) [TROLOX], the IC50 in series [3] stood at 63 µM.
